Only some compounds are listed: those with a hit (about 2.3% of all), similar ones and a draw of the others.
ADAM10 inh: inhibits human ADAM10 | O14672 | recombinant ADAM10, EDANS/DABCYL FRET peptide cleavage, 3 h | inhibition, % at 7 µM | hit rate 0.62% among 370,000 | AID 720582;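 active = inhibition above a per-campaign cutoff equal to the mean of compounds falling between control-based bounds plus 3 SD, cut at about 20% in these data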;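 note: 0% = DMSO wells while the 100% control is not disclosed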
PLCg1 inh: blocks human PLC-gamma1 enzyme activity. hit rate 0.84% among 370,000. inhibition, % at 12.2 µM. AID 720700. purified PLC-gamma1, fluorogenic substrate, fluorescence; in the data active = inhibition above about 9.5%
PLC-beta3 inh: blocks human PLC-beta3 enzyme activity | Purified PLC-beta3, fluorogenic substrate, fluorescence | AID 720704 | inhibition, % at 12.2 µM | hit rate 0.18% among 370,000; in the data active = inhibition above about 11%;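 note: 0% = median of compound wells on plate and 100% = full blocker control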
Target sequence (Q01970 whole entry, looked up): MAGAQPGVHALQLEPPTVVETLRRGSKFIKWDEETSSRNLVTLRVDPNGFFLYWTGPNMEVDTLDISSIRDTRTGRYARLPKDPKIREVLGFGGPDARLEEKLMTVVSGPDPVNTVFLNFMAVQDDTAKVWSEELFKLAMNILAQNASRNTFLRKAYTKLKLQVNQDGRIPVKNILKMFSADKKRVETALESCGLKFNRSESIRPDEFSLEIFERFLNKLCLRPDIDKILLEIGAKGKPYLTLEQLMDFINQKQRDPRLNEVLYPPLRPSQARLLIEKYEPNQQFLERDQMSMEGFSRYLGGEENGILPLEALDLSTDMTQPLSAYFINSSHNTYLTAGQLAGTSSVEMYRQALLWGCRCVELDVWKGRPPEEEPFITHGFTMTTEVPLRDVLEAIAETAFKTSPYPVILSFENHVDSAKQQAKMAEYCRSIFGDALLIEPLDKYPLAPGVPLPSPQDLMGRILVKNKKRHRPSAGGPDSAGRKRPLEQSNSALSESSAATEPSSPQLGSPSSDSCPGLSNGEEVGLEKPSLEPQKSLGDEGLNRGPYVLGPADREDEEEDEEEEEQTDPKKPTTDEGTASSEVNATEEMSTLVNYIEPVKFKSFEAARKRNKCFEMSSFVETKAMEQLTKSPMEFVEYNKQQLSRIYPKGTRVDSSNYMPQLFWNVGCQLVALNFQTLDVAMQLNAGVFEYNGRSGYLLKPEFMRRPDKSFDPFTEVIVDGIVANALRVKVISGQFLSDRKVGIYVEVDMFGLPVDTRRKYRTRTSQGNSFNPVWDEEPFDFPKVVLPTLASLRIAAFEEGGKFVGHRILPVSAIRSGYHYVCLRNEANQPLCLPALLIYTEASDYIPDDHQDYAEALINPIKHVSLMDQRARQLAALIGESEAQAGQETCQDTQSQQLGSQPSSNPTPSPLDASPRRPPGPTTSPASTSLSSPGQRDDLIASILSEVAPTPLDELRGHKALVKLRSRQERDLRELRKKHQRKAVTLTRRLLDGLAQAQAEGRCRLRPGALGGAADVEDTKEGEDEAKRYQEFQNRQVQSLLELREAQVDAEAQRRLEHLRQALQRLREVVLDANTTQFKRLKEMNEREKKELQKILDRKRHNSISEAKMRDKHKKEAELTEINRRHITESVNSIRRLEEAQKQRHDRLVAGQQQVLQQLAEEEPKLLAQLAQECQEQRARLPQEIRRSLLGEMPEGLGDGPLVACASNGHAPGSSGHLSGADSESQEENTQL
TbMetRS inhib: blocks T. brucei methionyl-tRNA synthetase activity. purified T. brucei MetRS, ATP depletion, Kinase-Glo luminescence. hit rate 0.4% among 360,000. AID 624268. inhibition, % at 11.9 µM;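 active = inhibition above a per-plate cutoff of the control wells' mean inhibition plus 3 SD, cut at about 5.5% in these data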;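 note: 0% = DMSO wells median and 100% = median of wells with control inhibitor compound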
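assay system = parasite MetRS enzyme | timing = 15 min preincubation, 2 h reaction, all 25 °C | evaluation = percent inhibition relative to median high and low control wells | medium = HEPES buffer containing pyrophosphatase, BSA, spermine, DTT | compound = single dose, 11.9 µM final nominal, 0.9% final DMSO | detection = Kinase-Glo luminescence, ATP depletion format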
ADAM17 inh: inhibits human ADAM17. P78536. recombinant ADAM17, EDANS/DABCYL FRET peptide cleavage. inhibition, % at 6.95 µM. hit rate 0.83% among 370,000. AID 720648;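 active = inhibition above the mean of compounds lying between control limits plus 3 SD, set per campaign, cut at about 8.5% in these data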;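 note: 0% = DMSO-only wells as the low control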
ADAM10 confirm: confirmation of inhibitors of human ADAM10; shares compounds with ADAM10 inh; hit rate 1% among 2,100; ADAM10 QFRET peptide cleavage, EDANS fluorescence; AID 743208; inhibition, % at 6.95 µM;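 active = inhibition above about 20% chosen separately for each screening run, limit read from the data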;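 note: 0% = DMSO wells and 100% = marimastat wells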
ADAM17 counter: counter-screen for ADAM10 exosite inhibitors: inhibitors of human ADAM17. inhibition, % at 6.95 µM. shares compounds with ADAM10 inh. hit rate 0.5% among 2,100. ADAM17 QFRET peptide cleavage, EDANS fluorescence;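 active = mean triplicate inhibition above the solvent-only control wells' mean plus 3 SD, cut at about 12% in these data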;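 note: 0% = DMSO wells and 100% = marimastat wells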
Active calls of the source: *; x = no result shown; ! = not confirmed by another sample.

SMILES	ADAM10 inh	PLCg1 inh	PLC-beta3 inh	TbMetRS inhib	ADAM17 inh	ADAM10 confirm	ADAM17 counter
CCN(c1ccccc1)S(=O)(=O)c1cc(C(=O)Nc2ccc(F)c(F)c2)ccc1F	25.7*	1.2	2.1	0.3	8.5	7.7	3.1
CCN(CC)S(=O)(=O)c1cccc(NC(=O)COc2ccc(F)cc2Br)c1	20.6*	-0.5	4.5	2.5	2.1	-0.8	1.3
CC(C)CNC(=O)OCc1cn(Cc2c(F)cccc2F)nn1	0.7	4.6	4.0	x	0.9	x	x
O=C(CC(c1ccccc1)c1ccccc1)Nc1ccc(Cl)cn1	22.9*	9.6*	2.7	-0.2	13.8*	1.8	0.5
COc1ccc(OC)c(-c2nnc3n2N=C(c2ccc(OC)c(OC)c2)CS3)c1	7.9	3.1	4.8	-0.3	3.5	x	x
O=C(/C=C/c1ccccc1)Nc1ccc(NC(=O)c2cccs2)cc1	21.7*	8.2	7.1	-0.5	-1.8	2.4	0.5
O=C(Nc1nc2ccccc2s1)C1CCCO1 (configuration not stated)	1.1	0.4	-0.6	-0.3	-2.3	x	x
Oc1cc2c(cc1C(c1ccc(Cl)c(Cl)c1)N1CCCC1)OCO2 (configuration not stated)	27.1*	2.6	-3.0	1.5	8.0	18.8	6.3
COc1cccc(NC(=O)CN2C(=O)C(c3ccc(C)cc3)=NC23CCCCCC3)c1	1.7	0.4	0.7	-0.5	1.7	x	x
C[C@@H](c1ccccc1)N1C[C@H](COCc2ccccc2)Oc2cc(N3CCC[C@H]3C(N)=O)ccc2S1(=O)=O	-5.8	-3.3	1.6	-1.4	-1.9	x	x
Cc1sc2ncnc(N3CCC(C(=O)NNC(=O)COc4ccc(Cl)cc4)CC3)c2c1C	21.4*	0.6	-8.8	-0.3	1.8	1.5	0.5
CC(=O)CC(c1ccccc1)S(=O)(=O)c1ccc([N+](=O)[O-])cc1 (configuration not stated)	-5.6	6.8	0.8	-0.6	0.2	x	x
COc1ccc(N2C(=O)CSC23C(=O)N2c4c(cccc43)C(C)=CC2(C)C)cc1 (configuration not stated)	22.5*	6.3	3.5	-0.8	8.6	2.1	0.1
CC(=O)OCCCCCCCCCCC[N+]1(C)CCCCC1	2.3	-2.1	0.3	0.1	2.9	x	x
O=C(Nc1nc2ccccc2s1)C1c2ccccc2Oc2ccccc21	28.4*	0.9	2.2	-0.9	8.4	9.9	3.2
C[C@H]1CN([C@@H](C)CO)C(=O)Cc2cc(NC(=O)CCC(F)(F)F)ccc2O[C@H]1CN(C)Cc1ccc(-c2ccccc2)cc1	28.7*	3.4	4.2	-0.4	7.6	6.6	2.3
O/N=C/c1cc(Cl)ccc1OCc1ccccc1Cl	23.1*	-3.2	0.1	-1.2	5.0	8.9	2.4
COc1ccc2c(c1)CN1C(=O)N(C3CCCC3)S(=O)(=O)CC21 (configuration not stated)	0.7	-1.4	0.8	x	0.9	x	x
CS(=O)(=O)N(CC(=O)N1CCN(c2ccccc2)CC1)c1cccc(Br)c1	1.6	1.8	-2.0	0.4	0.2	x	x
CC(OC(=O)CC1CCCCC1)C(=O)Nc1ccc(F)cc1 (configuration not stated)	6.7	-0.6	-2.7	-0.4	0.9	x	x
CC(C)Oc1ccc(CC(=O)NNC(=S)Nc2ccccc2)cc1	27.3*	4.1	0.3	-0.9	8.0	0.8	0.4
O=c1c(Cc2ccc(F)cc2)c(O)ccn1Cc1ccc(Cl)cc1Cl	5.3	-1.2	-0.1	-0.8	-6.6	x	x
O=C(N[C@@H]1CCC(=O)N(CC[C@H](Oc2ccccc2)c2ccccc2)CC1)OCc1ccccc1	20.2*	0.1	6.7	-0.3	3.1	5.1	1.8
Cc1ccc(N(C)C(=O)CCS(=O)(=O)c2ccc3c(c2)oc(=O)n3C)cc1	-8.2	-2.4	-2.5	0.1	-0.3	x	x
CCOC(=O)Nc1ccc2c(c1)N(C(=O)OCCN(C)C)c1ccccc1CC2	51.0*!	-26.1	-29.8	0.0	-11.0	2.3	0.4
SMILES	ADAM10 inh	PLCg1 inh	PLC-beta3 inh	TbMetRS inhib	ADAM17 inh	ADAM10 confirm	ADAM17 counter
CC1(C(=O)OCC(=O)Nc2nnc(-c3ccccc3)o2)CC1(Cl)Cl (configuration not stated)	2.9	-3.4	-4.8	0.0	0.2	x	x
CCCCN1C(=O)C(CC(=O)NC2CC2)CC(C(=O)N2CCOCC2)=C1C (configuration not stated)	-0.4	1.2	6.3	-0.6	0.3	x	x
CN(C)c1ccc(C(CNS(=O)(=O)c2ccc(F)cc2)c2c[nH]c3ccccc23)cc1 (configuration not stated)	22.3*	-3.4	-6.2	-0.3	6.7	13.1	3.3
CC1=NNC(=O)/C1=C\c1cn(-c2ccccc2)nc1-c1ccccc1	23.9*	10.0*	2.9	0.1	16.1*	6.2	1.6
Oc1c(Cl)cc(Cl)c2cccnc12	5.8	-4.9	-7.8	0.0	1.1	x	x
Cc1onc(-c2ccccc2)c1-c1nnc(COC(=O)c2ccc(O)cc2)o1	22.0*	0.5	-2.9	-0.4	6.7	0.3	0.4
O=C(Cc1cccc2ccccc12)Nc1cc(Cl)ccc1C(=O)O	22.9*	5.2	-4.4	-0.5	4.3	1.4	0.5
O=C(COC(=O)CCc1nc2ccccc2s1)Nc1ccc(Cl)cn1	23.8*	-5.7	-5.2	0.3	-2.4	1.3	0.2
COC(=O)[C@]12C[C@H](CC(=O)N3CCN(C(=O)C4CC4)CC3)C(=O)N(Cc3ccc4c(c3)OCO4)C1=C[C@H](C(C)C)O[C@@H]2C1CC1	3.7	1.5	1.4	x	-0.7	x	x
C#CCn1c(S(=O)(=O)Cc2ccccc2Cl)nc(-c2ccccc2)c1-c1ccccc1	5.2	2.8	3.2	-0.1	-3.6	x	x
COc1ccc(CC(=O)NNC(=S)Nc2ccccc2)cc1Br	15.2	-1.2	-0.5	0.0	0.9	x	x
COc1ccc(CCN(C)C(=O)CN2C(=O)NC3(CCCCC3C)C2=O)cc1OC (configuration not stated)	-3.2	-1.7	1.4	-0.3	-3.5	x	x
CCCCC[C@@H](C)N1C[C@@H](COCc2ccccc2)Oc2cc(N3CC[C@@H](O)C3)ccc2S1(=O)=O	20.5*	-0.1	-0.3	-0.3	5.5	6.2	3.0
CCN(CC)S(=O)(=O)c1cccc(-c2n[nH]c(=S)n2/N=C/c2ccc(OC(F)F)cc2)c1	20.4*	1.3	-5.1	-0.2	8.0	5.9	3.3
COC(=O)[C@@]12CCCCC3=C1N(CCC3)C(=O)[C@H]2CC(=O)NCC12CC3CC(CC(C3)C1)C2	-1.2	-2.8	-0.9	x	-7.1	x	x

Compound activity from PubChem.
